The source of these data is ChEMBL document CHEMBL4308898, “Synthesis and biological evaluation of arylpiperazine derivatives as potential anti-prostate cancer agents” (Bioorg Med Chem, 2019).

pIC50: −log10 of the molar value.

The subject of experiment [1] is LNCaP. Nature of the experiment: Antiproliferative activity against human LNCAP cells after 24 hrs by CCK-8 assay. Format: functional, cell-based. The essentials: (§1)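 Media with 10% FBS plus penicillin/streptomycin: RPMI1640 (DU145), F12 (LNCaP), DMEM (PC-3). Log-phase cells seeded at 1 × 10^5 cells/mL and grown 24 h at 37 °C, 5% CO2, then given various compound concentrations for 24 h. CCK-8 added for 1 h, absorbance read at 450 nm. Inhibition = (1 − OD treated/OD control) × 100%. IC50 from linear regression; three independent experiments.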
A general note: Tetrazolium dyes change colour on reduction, which living cells bring about.

Experiment [2] concerns PC-3. The experiment in a line: Antiproliferative activity against human PC3 cells after 24 hrs by CCK-8 assay. Format: functional, cell-based. Particulars: PC-3, 24 h. The essentials:
as §1

Experiment [3] concerns the target T1, Androgen receptor (Homo sapiens) (UniProt P10275).
T1 sequence (whole entry): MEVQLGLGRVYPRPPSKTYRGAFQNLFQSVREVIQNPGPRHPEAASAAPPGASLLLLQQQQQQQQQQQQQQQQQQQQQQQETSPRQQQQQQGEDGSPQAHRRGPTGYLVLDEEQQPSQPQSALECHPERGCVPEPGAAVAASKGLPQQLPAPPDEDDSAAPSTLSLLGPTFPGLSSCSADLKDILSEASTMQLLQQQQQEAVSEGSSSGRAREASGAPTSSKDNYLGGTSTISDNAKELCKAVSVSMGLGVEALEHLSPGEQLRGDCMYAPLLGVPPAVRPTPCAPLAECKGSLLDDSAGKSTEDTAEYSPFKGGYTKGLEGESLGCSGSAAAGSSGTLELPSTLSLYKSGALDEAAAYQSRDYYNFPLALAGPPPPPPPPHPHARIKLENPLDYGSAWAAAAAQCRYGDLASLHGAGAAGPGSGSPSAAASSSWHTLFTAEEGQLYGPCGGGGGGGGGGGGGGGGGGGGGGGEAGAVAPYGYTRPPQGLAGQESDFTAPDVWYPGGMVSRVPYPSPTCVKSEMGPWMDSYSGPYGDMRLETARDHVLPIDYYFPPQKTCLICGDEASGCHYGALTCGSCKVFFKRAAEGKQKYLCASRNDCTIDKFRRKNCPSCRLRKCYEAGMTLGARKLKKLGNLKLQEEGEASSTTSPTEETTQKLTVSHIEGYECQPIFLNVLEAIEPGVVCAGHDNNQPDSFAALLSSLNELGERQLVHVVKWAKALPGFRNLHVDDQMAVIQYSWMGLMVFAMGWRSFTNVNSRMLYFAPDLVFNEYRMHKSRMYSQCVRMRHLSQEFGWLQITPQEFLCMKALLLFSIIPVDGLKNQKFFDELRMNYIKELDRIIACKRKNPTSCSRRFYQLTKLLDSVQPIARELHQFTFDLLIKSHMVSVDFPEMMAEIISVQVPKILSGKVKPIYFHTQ
Conditions: at 10 µM.

For experiment [4], the target named is T2, Androgen receptor (Rattus norvegicus, UniProt P15207).
T2 sequence (P15207 whole entry): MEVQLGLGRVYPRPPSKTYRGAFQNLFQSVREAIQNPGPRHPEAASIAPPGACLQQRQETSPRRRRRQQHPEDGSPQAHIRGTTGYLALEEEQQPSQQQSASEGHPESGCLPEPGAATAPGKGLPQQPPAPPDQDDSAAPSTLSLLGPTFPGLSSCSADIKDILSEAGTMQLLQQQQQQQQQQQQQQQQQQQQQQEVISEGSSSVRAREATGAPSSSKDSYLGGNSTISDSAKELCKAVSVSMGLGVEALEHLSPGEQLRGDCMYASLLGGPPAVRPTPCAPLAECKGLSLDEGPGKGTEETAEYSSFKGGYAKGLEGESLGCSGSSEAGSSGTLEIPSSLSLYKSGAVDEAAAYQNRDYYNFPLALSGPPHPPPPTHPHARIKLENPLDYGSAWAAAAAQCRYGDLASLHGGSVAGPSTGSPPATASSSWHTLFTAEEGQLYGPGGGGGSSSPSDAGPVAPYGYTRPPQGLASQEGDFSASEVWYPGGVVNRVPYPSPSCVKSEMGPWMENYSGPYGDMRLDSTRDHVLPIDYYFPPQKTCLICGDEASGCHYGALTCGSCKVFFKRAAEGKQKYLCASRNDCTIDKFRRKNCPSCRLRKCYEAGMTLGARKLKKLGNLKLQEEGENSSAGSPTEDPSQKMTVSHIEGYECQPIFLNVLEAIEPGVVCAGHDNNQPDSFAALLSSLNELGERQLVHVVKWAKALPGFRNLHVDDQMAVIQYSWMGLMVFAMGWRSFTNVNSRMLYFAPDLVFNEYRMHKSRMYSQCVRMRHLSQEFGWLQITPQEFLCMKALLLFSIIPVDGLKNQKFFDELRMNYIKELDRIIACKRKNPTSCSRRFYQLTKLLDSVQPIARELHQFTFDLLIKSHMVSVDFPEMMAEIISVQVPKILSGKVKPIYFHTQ
The experiment in a line: Displacement of fluormone-AL Green from His-tagged/GST-fused recombinant rat androgen receptor LBD expressed in insect cells measured after 4 hrs by fluorescence polarization assay. On the technique in general: In fluorescence polarisation assays a small probe gives low polarisation when free and higher when bound to something large.

Experiment [5] has as its system RWPE-1. Nature of the experiment: Antiproliferative activity against human RWPE1 cells after 24 hrs by CCK-8 assay. Format: cell-based. Particulars: RWPE-1, 24 h. The essentials: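 RWPE-1 grown in DMEM with 10% FBS, penicillin 100 U/mL and streptomycin 0.1 mg/mL at 37 °C, 5% CO2. Log-phase cells seeded at 1 × 10^5 cells/mL, cultured 24 h, then exposed to various compound concentrations for 24 h. CCK-8 added, 1 h at 37 °C, absorbance read at 450 nm. Inhibition = (1 − OD treated/OD control) × 100%. IC50 by linear regression of concentration-response curves. Three independent experiments.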

Experiment [6] concerns DU-145. The experiment in a line: Antiproliferative activity against human DU145 cells after 24 hrs by CCK-8 assay. It is filed as functional, cell-based. Conditions: DU-145, 24 h. The essentials: as §1

As to `COc1ccc(OCCc2ccc(CN3CCN(c4ccccc4)CC3)cc2)cc1`, the pIC50 in experiment [1] is 5.13; in experiment [2], 5.05; in experiment [4] it was 5.94; in experiment [5], less than 4.30; in experiment [6], 5.01. For the same compound, in experiment [3], the inhibition came out at 67.1%.

As to `O=[N+]([O-])c1ccc(OCCc2ccc(CN3CCN(c4ccccc4)CC3)cc2)cc1`, the pIC50 in experiment [1] is 5.07; in experiment [2], 5.03; in experiment [4] it was 5.42; in experiment [5], 5.41; in experiment [6], 5.06. In experiment [3], this compound came in with an inhibition of 50.1%.

For the compound `FC(F)(F)c1ccc(OCCc2ccc(CN3CCN(c4ccccc4)CC3)cc2)cc1`, the pIC50 is 5.06 in experiment [1]; 5.30 in experiment [2]; 5.39 in experiment [4]; 4.88 in experiment [5]; 5.32 in experiment [6]. The same compound came in with an inhibition in experiment [3] of 48.2%.

Broadly, the pIC50 is the IC50 on a negative log10 scale, so that one unit is a factor of ten. By inhibition is commonly meant how much of the control response was suppressed. Low values mean little suppression, high ones strong suppression.
